Test results reported in the array DNA melting data of Ke et al. (doi:10.1101/2024.01.08.574731).

What was measured:
[1] = melting temperature; fluorescence melt of hairpins on a sequencing array, two-state fit, raised by 9.35 °C to match UV melts; conditions: sodium 0.088 M
Method in brief: (§1)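 Hairpins were imaged by Cy3 fluorescence on a sequenced MiSeq flow cell with annealed Cy3 and quencher oligos, in 50 mM Na-HEPES pH 8.0, 25 mM NaCl, in 2.5 °C steps up to 60 °C. Bootstrapped two-state fits of normalised signals gave melting temperature and folding enthalpy. Four replicates were combined by inverse variance, and fitted temperatures were raised by 9.35 °C to match UV melts.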

[2] = folding enthalpy; higher = less favourable; fluorescence melt of hairpins on a sequencing array, two-state fit; conditions: sodium 0.088 M
Method in brief: as §1

Sequence	Tm [1] [°C]	folding enthalpy [2] [kcal/mol]
GAAGTACGAAAGTATTC (((.(((....))))))	27.1	-10.4
GCTCTCGAAAGAGGAAGC ((((((....)))..)))	38.4	-18.8
GATCGGAACCCCGATC ((((((....))))))	54.1	-40
GCTGGCGAAAGCCCAAGC ((((((....)))..)))	50	-15.3
GGCAAACCGAAAGGTGCC (((..(((....))))))	56	-39.1
GCGGTTGGAAACAACCAC (.(((((....))))).)	44.8	-14.8
GATCCGTATCGGATC ((((((...))))))	57.3	-30.3
GGCCACGAAAGTGGAGCC ((((((....)))..)))	53.9	-15.5
GCAAGGCGAAAGCCTGC (((.(((....))))))	66.5	-19.8
GATCGGTCCCCCGATC ((((((....))))))	55.7	-45
GCTCCGCGAAAGCAGTGC ((.(.((....)).).))	41.4	-12.5
GAGAAGGGAAACCTCCTC (((.(((....))).)))	28.8	-17.7
GGGGTAGGAAACCACCCC (((((.(....).)))))	50.7	-30.2
GATCAATCAGTTGATC ((((((....))))))	44.4	-29.6
GTTGGCGAAAGCCTAAC ((((((....))).)))	43.4	-12.8
GGCTTCACGAAAGTGGCC (((..(((....))))))	45.2	-19.6
GGTAACGAAAGTTATACC ((((((....)))..)))	32.6	-22.1
GATCATGCAAATGATC ((((((....))))))	55.4	-39.7
GAGCCGCGAAAGCGTCTC (((.(((....))).)))	54.3	-22.4
GAGTCCGGAAACGGATTC ((.((((....)))).))	49.9	-24.7
GCCCAACCGAAAGGTGGC (((..(((....))))))	51.6	-18.8
GATGCTGGAAACAGCGTC ((.((((....)))).))	54.5	-39.7
GCGGAAAACCGC ((((....))))	49.8	-16.3

Sequence	Tm [1] [°C]	folding enthalpy [2] [kcal/mol]
GATCTCACCAGAGATC ((((((....))))))	54.5	-31.9
GGGACCGGAAACGGCCCC (((.(((....))).)))	62.5	-37
GACGAAACGAAAGTTGTC (((..(((....))))))	35	-19.6
GCGTTGGACGC ((((...))))	52.7	-19.5
GCCTGCGAAAGCATTGGC ((((((....)))..)))	50.9	-21.2
GATCCCGGAAACGGGACC (.(((((....))))).)	46.7	-11
AAGAGGAAACTCTT (((((....)))))	28	-9.65
GATCCGGCCCCGGATC ((((((....))))))	61.1	-47.8
GCGTACGAAAGTAGGCGC ((((((....)))..)))	56	-30
GTCGGGGGAAACCCCAAC ((.((((....)))).))	38.5	-16.1
GGCTTGGGAAACTAAGCC (((((.(....).)))))	52.2	-45.5
GTGTCGGCGAAAGCCCAC (((..(((....))))))	43.8	-13.5
GTCCGAGGAAACTTGGGC (.((.((....)).)).)	41	-27.9
GACTTTGGAAACGAAGTC (((((.(....).)))))	44.6	-29.4
GACGGCGAAAGCCATGTC ((((((....)))..)))	45.2	-13.3
GATCTATAACTAGATC ((((((....))))))	36.7	-34.2
GGTCATCGAAAGATAACC (((.(((....))).)))	39.4	-26.8
GATCGGGCGTCCGATC ((((((....))))))	58.2	-37.2
GGTTCACGAAAGTGACC (((.(((....))))))	59	-15.5
GTGTGTACGAAAGTACAC (((..(((....))))))	64.2	-14.8
GGCGAGGCGAAAGCCGCC (((..(((....))))))	66.9	-17.3
GACGTGCGAAAGCAGTC (((.(((....))))))	54.9	-21.6
GAAGACGAAAGTCGTTC ((((((....))).)))	37.9	-12.3

Sequence	Tm [1] [°C]	folding enthalpy [2] [kcal/mol]
GAGGACGGAAACGTCCCC (.(((((....))))).)	42.3	-10.4
GATCCGCCCGCGGATC ((((((....))))))	68.7	-38.3
GAAGCCGAAAGGCGTTC ((((((....))).)))	46.7	-8.99
GATTCACGAAAGTGTATC (((.(((....))).)))	42.7	-25.9
GTTGTCGAAAGACACAAC ((((((....)))..)))	32.6	-11
GCGCCCGAAAGGGGTCGC ((((((....)))..)))	58.3	-19.5
GATCACACTAGTGATC ((((((....))))))	58.8	-43.4
GACGAGGAAACTCGTC ((((((....))))))	61.2	-41.1
GTCTGTGGAAACGTAGAC ((((..(....)..))))	37.2	-23.6
GATCAGGTGACTGATC ((((((....))))))	54.9	-46.4
GCCTCGCGAAAGCAAAGC ((.(.((....)).).))	28.4	-9.86
GCGGTGTCCCGC ((((....))))	56.5	-32.1
GGGACCTCGAAAGAGCCC (((..(((....))))))	35.3	-19.4
GGTTGTGGAAACGCAATC (.(((.(....).))).)	35.7	-20.6
GTTGTCGAAAGACAGAAC ((((((....)))..)))	35.6	-12.9
GCTTAGCGAAAGCTGCGC ((..(((....)))..))	54.9	-19.3
GCACCGCGAAAGCAGCGC ((.(.((....)).).))	46.5	-18.2
GGGACCGGAAACGGTTCC ((.((((....)))).))	62.6	-42.5
GAGACAACGAAAGTTCTC (((..(((....))))))	28.3	-20.4
GTGCTAGGAAACTAGTAC ((.((((....)))).))	44.9	-33.5
GATCACATCAGTGATC ((((((....))))))	58.4	-42.1
GCAAAGCGAAAGCAATGC (((..((....))..)))	34.5	-12.1
GCTGAGTCGAAAGACAGC (((..(((....))))))	44.5	-20.8
